Measurements from ChEMBL document CHEMBL1154935, “Design, synthesis, evaluation and QSAR analysis of N(1)-substituted norcymserine derivatives as selective butyrylcholinesterase inhibitors” (Bioorg Med Chem Lett, 2010).

How the values were obtained:
Acetylcholinesterase = molecular target: T1, Acetylcholinesterase (Mus musculus, UniProt P21836); test: Inhibition of mouse brain AChE after 1 hr by modified Ellman's colorimetric method
T1 sequence (P21836 whole entry): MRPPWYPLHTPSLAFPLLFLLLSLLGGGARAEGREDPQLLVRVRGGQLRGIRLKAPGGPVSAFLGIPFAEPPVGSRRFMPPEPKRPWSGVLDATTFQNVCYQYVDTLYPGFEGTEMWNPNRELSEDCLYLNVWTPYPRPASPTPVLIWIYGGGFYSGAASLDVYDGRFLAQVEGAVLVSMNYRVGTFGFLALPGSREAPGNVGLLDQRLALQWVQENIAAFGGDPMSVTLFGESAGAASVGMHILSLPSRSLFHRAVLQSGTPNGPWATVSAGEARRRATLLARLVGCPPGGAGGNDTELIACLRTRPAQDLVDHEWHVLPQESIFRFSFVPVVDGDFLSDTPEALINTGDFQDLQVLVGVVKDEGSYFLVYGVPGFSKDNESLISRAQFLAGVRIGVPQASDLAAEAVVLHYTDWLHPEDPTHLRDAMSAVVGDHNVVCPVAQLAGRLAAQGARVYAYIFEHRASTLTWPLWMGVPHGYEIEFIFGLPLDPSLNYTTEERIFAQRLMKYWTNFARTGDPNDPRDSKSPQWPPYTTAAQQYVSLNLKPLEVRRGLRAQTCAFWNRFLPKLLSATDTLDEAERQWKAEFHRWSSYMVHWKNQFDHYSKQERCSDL
How it was run: (§1)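 Enzyme source was a mouse brain extract. Inhibitor was preincubated with enzyme for 1 h at 37 °C, then acetylthiocholine was added together with DTNB. Absorbance at 415 nm was read at 2 min intervals. Activity was taken as percent of the DMSO solvent control. Seven concentrations were tested, and IC50 came from nonlinear regression of a sigmoidal dose-response curve.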

Cholinesterase = Cholinesterase (Mus musculus, UniProt Q03311); test: Inhibition of mouse serum BChE after 1 hr by modified Ellman's colorimetric method
How it was run: as §1, with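 “serum” for “brain”, “butyrylthiocholine” for “acetylthiocholine”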

Sequence of Cholinesterase (Q03311 whole entry): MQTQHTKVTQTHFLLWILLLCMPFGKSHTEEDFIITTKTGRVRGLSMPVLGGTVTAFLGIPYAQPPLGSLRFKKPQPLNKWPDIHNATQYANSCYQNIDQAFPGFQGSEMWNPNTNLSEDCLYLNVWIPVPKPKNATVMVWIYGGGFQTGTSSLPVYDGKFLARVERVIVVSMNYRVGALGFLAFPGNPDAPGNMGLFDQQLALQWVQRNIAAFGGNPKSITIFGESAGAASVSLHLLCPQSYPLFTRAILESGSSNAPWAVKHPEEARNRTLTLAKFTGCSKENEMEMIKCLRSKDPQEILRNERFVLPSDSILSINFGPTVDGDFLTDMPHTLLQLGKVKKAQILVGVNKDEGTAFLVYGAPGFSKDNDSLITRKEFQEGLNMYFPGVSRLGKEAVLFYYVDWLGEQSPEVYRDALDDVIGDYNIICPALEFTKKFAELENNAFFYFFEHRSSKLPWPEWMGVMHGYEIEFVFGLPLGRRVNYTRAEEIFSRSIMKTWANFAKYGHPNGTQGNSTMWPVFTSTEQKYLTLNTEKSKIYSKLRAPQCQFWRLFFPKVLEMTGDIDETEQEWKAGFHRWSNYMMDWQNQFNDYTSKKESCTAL

SMILES | IC50 (Acetylcholinesterase) [µM] | IC50 (Cholinesterase) [nM]
CC(C)c1ccc(NC(=O)Oc2ccc3c(c2)[C@]2(C)CCN(CCN4CCCCC4)[C@@H]2N3C)cc1 | 3.5 | 170
CC(C)c1ccc(NC(=O)Oc2ccc3c(c2)[C@]2(C)CCN(CCCc4ccccc4)[C@@H]2N3C)cc1 | > 100 | 510
CC(C)c1ccc(NC(=O)Oc2ccc3c(c2)[C@]2(C)CCN(CCCCc4ccccc4)[C@@H]2N3C)cc1 | > 100 | 550
Cc1ccc(CCN2CC[C@@]3(C)c4cc(OC(=O)Nc5ccc(C(C)C)cc5)ccc4N(C)[C@@H]23)c(C)c1 | > 100 | 1100
CC(C)c1ccc(NC(=O)Oc2ccc3c(c2)[C@]2(C)CCN(C)[C@@H]2N3C)cc1 [4-ISOPROPYLPHENSERINE] | 8.4 | 240
CC(C)c1ccc(NC(=O)Oc2ccc3c(c2)[C@]2(C)CCN(Cc4ccccc4)[C@@H]2N3C)cc1 | > 100 | 510
CC(C)c1ccc(NC(=O)Oc2ccc3c(c2)[C@]2(C)CCN(CC(c4ccccc4)c4ccccc4)[C@@H]2N3C)cc1 | > 100 | 10000
CC(C)c1ccc(NC(=O)Oc2ccc3c(c2)[C@]2(C)CCN(CCc4ccc(F)cc4)[C@@H]2N3C)cc1 | > 100 | 500
CC(C)c1ccc(NC(=O)Oc2ccc3c(c2)[C@]2(C)CCN(CCc4ccccn4)[C@@H]2N3C)cc1 | 4.2 | 160
CC(C)c1ccc(CCN2CC[C@@]3(C)c4cc(OC(=O)Nc5ccc(C(C)C)cc5)ccc4N(C)[C@@H]23)cc1 | > 100 | 3300
CC(C)c1ccc(NC(=O)Oc2ccc3c(c2)[C@]2(C)CCN(CCc4ccc(Cl)cc4Cl)[C@@H]2N3C)cc1 | > 100 | 2600
CC(C)c1ccc(NC(=O)Oc2ccc3c(c2)[C@]2(C)CCN(C(Cc4ccccc4)c4ccccc4)[C@@H]2N3C)cc1 (stereo not given in full) | > 100 | 15000
CC(C)c1ccc(NC(=O)Oc2ccc3c(c2)[C@]2(C)CCN(CCc4ccncc4)[C@@H]2N3C)cc1 | 23 | 170
CC(C)c1ccc(NC(=O)Oc2ccc3c(c2)[C@]2(C)CCN(CCc4ccccc4)[C@@H]2N3C)cc1 [PHENETHYLCYMSERINE] | > 100 | –
CC(C)c1ccc(NC(=O)Oc2ccc3c(c2)[C@]2(C)CCN(CCc4ccc(Cl)cc4)[C@@H]2N3C)cc1 | > 100 | 500
CC(C)c1ccc(NC(=O)Oc2ccc3c(c2)[C@]2(C)CCN(CC(C)c4ccccc4)[C@@H]2N3C)cc1 (stereo not given in full) | > 100 | 720
Cc1ccc(CCN2CC[C@@]3(C)c4cc(OC(=O)Nc5ccc(C(C)C)cc5)ccc4N(C)[C@@H]23)cc1 | > 100 | 730
CC(C)c1ccc(NC(=O)Oc2ccc3c(c2)[C@]2(C)CCN(CCc4cccnc4)[C@@H]2N3C)cc1 | > 100 | 180
